What was measured:
Assay type in all cases: nucleic-acid assay; call rule not given here
[1] = system: Nucleic Acid; test: Inhibitory concentration required to displace DNA-bound ethidium bromide molecules bound to CA12 (5''-CGCGAATTCGCG)2
Procedure, shortened: (§1)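 Ethidium bromide displacement at 25 °C: duplex DNA (1 μM) and ethidium bromide (1 μM) in 20 mM Tris–HCl, pH 8.0, containing 1 mM MgCl2. Ligand titrated from 0 to 10 μM. Fluorescence read at λex 546 nm, λem 590 nm. IC50 is the concentration displacing 50% of DNA-bound ethidium, expressed as the dimer complex except for Hoechst 33258.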

[2] = system: Nucleic Acid; test: Inhibitory concentration required to displace DNA-bound ethidium bromide molecules bound to CT12 (5''-CGTAGCGCTACG)2; procedure, shortened: as §1
[3] = system: Nucleic Acid; test: Inhibitory concentration required to displace one of two DNA-bound ethidium bromide molecules bound to CT12 (5''-CGTAGCGCTACG)2
Procedure, shortened: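 Ethidium bromide displacement at 25 °C. CT12 duplex (1 μM) and ethidium bromide (1 μM) in 20 mM Tris–HCl, pH 8.0, with 1 mM MgCl2. Ligand titrated from 0 to 10 μM. Fluorescence read at λex 546 nm, λem 590 nm. IC50 is the concentration that displaces 50% of DNA-bound ethidium, expressed as dimer complex.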

[4] = system: Nucleic Acid; test: Inhibitory concentration required to displace DNA-bound ethidium bromide molecules bound to CA12 (5''-CGCGAATTCGCG)2; NI denotes no inhibition; procedure, shortened: as §1
[5] = system: Nucleic Acid; test: Inhibitory concentration required to displace DNA-bound ethidium bromide molecules bound to CT12 (5''-CGTAGCGCTACG)2; NI denotes no inhibition; procedure, shortened: as §1

SMILES | IC50 [1] [nM] | IC50 [2] [nM] | IC50 [4] | IC50 [5] | IC50 [3] [nM]
CCCCCC(O)C1C(=O)c2c(cc3cc(O)cc(O)c3c2O)C[C@H]1C (stereo partly specified) | 4500 | 6500 |  |  | 
CCCCCC[C@@H]1C(=O)c2c(cc3cc(O)cc(O)c3c2O)C[C@H]1C | 3000 | 3000 |  |  | 
CO[C@@H]1[C@H](O)C[C@@H](O[C@@H]2C[C@H](Oc3cc4cc5c(c(O)c4c(O)c3C)C(=O)[C@@H](O[C@H]3C[C@@H](O[C@H]4C[C@@H](O[C@H]6C[C@](C)(O)[C@@H](OC(C)=O)[C@H](C)O6)[C@H](O)[C@@H](C)O4)[C@H](O)[C@@H](C)O3)[C@H]([C@H](OC)C(=O)[C@@H](O)[C@@H](C)O)C5)O[C@H](C)[C@@H]2OC(C)=O)O[C@@H]1C [CHROMOMYCIN A3] | 9000 |  |  |  | 3000
CCCCCCC1C(=O)c2c(cc3cc(O)cc(O)c3c2O)C[C@H]1C (stereo partly specified) | 3000 | 3500 |  |  | 
CN1CCN(c2ccc3[nH]c(-c4ccc5[nH]c(-c6ccc(O)cc6)nc5c4)nc3c2)CC1 [HOECHST 33258] | 1000 | > 20000 |  |  | 

More lines, main results first:

IC50 [1] [nM] | IC50 [2] [nM] | IC50 [4] | IC50 [5] | SMILES | IC50 [3] [nM]
2500 | 2500 |  |  | CCCCC/C=C1/C(=O)c2c(cc3cc(O)cc(O)c3c2O)C[C@H]1C | 
2500 | 3000 |  |  | CCCCCC[C@H]1C(=O)c2c(cc3cc(O)cc(O)c3c2O)C[C@H]1C | 
 |  | Not Active | Not Active | C[C@H]1CC(=O)c2c(cc3cc(O)cc(O)c3c2O)C1 | 
